ChEMBL document CHEMBL1122866, “3-Phenyl-1-indanamines. Potential antidepressant activity and potent inhibition of dopamine, norepinephrine, and serotonin uptake” (J Med Chem, 1985)
pIC50: −log10 of the molar value.

What was measured:
Assay type in all cases: functional
Mus musculus [1] = species on record: Mus musculus; test: Antagonistic activity against tetrabenazine-induced ptosis in mice.
Summary of the method: (§1)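 Mice dosed intraperitoneally; the result is reported as the ED50 in μmol/kg with a range in parentheses. Test compounds are racemates of >95% isomeric purity by TLC.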

[2] = target: Norepinephrine transporter (Rattus norvegicus, UniProt Q9WTR4); test: Inhibition of noradrenaline uptake in rat synaptosomal fraction
Chain of Norepinephrine transporter (Q9WTR4 whole entry): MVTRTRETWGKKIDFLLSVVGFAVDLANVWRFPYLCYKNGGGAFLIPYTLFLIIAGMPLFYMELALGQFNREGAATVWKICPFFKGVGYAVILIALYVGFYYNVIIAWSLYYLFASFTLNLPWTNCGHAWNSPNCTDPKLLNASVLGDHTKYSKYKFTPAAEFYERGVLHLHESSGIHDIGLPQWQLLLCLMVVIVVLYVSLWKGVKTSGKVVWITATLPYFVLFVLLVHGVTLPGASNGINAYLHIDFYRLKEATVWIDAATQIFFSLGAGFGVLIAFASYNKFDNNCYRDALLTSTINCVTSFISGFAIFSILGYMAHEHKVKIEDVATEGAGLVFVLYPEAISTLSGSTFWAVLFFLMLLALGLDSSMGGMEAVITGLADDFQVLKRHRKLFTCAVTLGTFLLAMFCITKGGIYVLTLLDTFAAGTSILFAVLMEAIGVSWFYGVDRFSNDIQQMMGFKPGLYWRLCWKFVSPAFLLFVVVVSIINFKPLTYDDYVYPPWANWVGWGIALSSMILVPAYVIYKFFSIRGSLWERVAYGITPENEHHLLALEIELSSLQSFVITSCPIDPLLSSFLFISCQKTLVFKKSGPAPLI
Summary of the method: (§2)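 Synaptosomal uptake of DA, NE or 5-HT measured. The IC50 is in nM and is the mean of at least two determinations, each using five test concentrations in triplicate.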

[3] = target: Sodium-dependent serotonin transporter (Rattus norvegicus, UniProt P31652); test: Inhibition of 5-HT uptake in rat synaptosomal fraction; summary of the method: as §2
Chain of Sodium-dependent serotonin transporter (P31652 whole entry): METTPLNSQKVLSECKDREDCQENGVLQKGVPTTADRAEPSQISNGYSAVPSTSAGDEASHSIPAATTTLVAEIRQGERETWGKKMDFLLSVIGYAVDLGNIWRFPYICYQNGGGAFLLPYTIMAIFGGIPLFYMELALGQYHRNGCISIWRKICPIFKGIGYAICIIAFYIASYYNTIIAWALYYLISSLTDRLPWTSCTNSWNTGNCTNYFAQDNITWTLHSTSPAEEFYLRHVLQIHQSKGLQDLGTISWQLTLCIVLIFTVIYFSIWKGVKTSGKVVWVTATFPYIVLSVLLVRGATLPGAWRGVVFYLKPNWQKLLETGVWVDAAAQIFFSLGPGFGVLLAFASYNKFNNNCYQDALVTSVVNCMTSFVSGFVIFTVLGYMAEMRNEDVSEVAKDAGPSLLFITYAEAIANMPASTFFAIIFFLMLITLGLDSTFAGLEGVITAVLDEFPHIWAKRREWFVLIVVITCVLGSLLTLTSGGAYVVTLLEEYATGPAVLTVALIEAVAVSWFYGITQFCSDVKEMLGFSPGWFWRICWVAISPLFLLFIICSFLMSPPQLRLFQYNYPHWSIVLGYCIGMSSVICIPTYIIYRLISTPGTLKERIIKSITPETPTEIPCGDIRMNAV

[4] = target: Sodium-dependent dopamine transporter (Rattus norvegicus, UniProt P23977); test: Inhibition of dopamine uptake in rat synaptosomal fraction
Chain of Sodium-dependent dopamine transporter (P23977 whole entry): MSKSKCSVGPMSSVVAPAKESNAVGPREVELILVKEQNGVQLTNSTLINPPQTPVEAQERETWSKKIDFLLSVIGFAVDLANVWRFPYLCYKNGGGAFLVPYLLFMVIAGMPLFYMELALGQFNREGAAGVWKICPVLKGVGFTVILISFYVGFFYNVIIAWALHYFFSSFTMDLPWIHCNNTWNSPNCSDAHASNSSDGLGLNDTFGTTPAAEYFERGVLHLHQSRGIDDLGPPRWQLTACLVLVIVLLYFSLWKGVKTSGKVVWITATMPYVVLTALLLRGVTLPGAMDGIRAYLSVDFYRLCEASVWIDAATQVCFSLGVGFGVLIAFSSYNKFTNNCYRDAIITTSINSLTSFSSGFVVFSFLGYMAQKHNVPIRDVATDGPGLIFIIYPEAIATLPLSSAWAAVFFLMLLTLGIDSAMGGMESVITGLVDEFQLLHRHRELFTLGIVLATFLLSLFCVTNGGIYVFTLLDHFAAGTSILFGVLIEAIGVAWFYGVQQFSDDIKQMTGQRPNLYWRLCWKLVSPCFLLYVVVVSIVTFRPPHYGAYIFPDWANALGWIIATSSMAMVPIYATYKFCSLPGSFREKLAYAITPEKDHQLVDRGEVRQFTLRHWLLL

Mus musculus [5] = species on record: Mus musculus; test: Antagonistic activity against 5-HTP induced potentiation in mice; summary of the method: as §1
Mus musculus [6] = species on record: Mus musculus; test: Antagonistic activity against tetrabenazine-induced ptosis in mice; summary of the method: as §1

Structure (SMILES) | ED50 (Mus musculus [1]) [µmol/kg] | pIC50 [2] | pIC50 [3] | ED50 (Mus musculus [1]; Mus musculus, read-out: ED50) [µmol/kg] | pIC50 [4] | ED50 (Mus musculus [5]) [µmol/kg] | ED50 (Mus musculus [6]; Mus musculus, read-out: ED50) [µmol/kg] | ED50 (Mus musculus [6]) [µM/kg]
CCN(CC)C1CC(c2ccc(Cl)c(Cl)c2)c2ccccc21.Cl (stereo in doubt; 86) | >108 | 7.89 | – | – | – | – | – | –
CNC1CC(c2ccc(F)cc2)c2ccccc21.Cl (stereo in doubt; 32) | 19 | 8.54 | 7.12 | – | – | – | – | –
CN(C)C1CC(c2ccc(Cl)c(Cl)c2)c2ccc(F)cc21 (stereo in doubt; 51) | – | 7.68 | 8.96 | > 111 | 7.92 | – | – | –
CNC1CC(c2ccc(Cl)c(C(F)(F)F)c2)c2ccccc21 (centres undefined) | – | 7.60 | 8.38 | > 110 | 5.46 | 55 | – | –
CNC1CC(c2ccc(Br)cc2)c2ccccc21.Cl (stereo in doubt; 64) | 29 | 8.06 | 9.80 | – | 7.17 | – | – | –
CN(C)C1CC(c2cccc(Cl)c2)c2ccccc21.Cl (stereo in doubt; 40) | 10 | 7.82 | 7.44 | – | 7.15 | – | – | –
CCNC1CC(c2ccc(Cl)c(Cl)c2)c2ccccc21.Cl (stereo in doubt; 84) | – | 7.31 | 8.80 | – | – | – | – | –
CN(C)C1CC(c2ccc(Cl)c(Cl)c2)c2ccc(F)cc21 (stereo in doubt; 77) | – | 8.43 | 8.60 | – | 7.51 | – | – | –
CN(C)C1CC(c2ccc(Cl)c(Cl)c2)c2ccccc21 (centres undefined) | – | 7.62 | 9.19 | – | 7.55 | – | – | –
CN(C)C1CC(c2ccc(F)c(F)c2)c2ccccc21 (centres undefined) [listing 1 of 2 here] | – | 7.21 | 7.70 | 7.1 | 6.60 | – | – | –
Clc1ccc(C2CC(N3CCCCC3)c3ccccc32)cc1Cl (stereo in doubt; 100) | – | 7.10 | 6.38 | > 104 | 7.10 | – | – | –
CN(C)C1CC(c2ccc(Br)cc2)c2ccccc21 (stereo in doubt; 37) | 9.8 | 7.55 | 10.40 | – | 7.27 | – | – | –
CN1CCN(C2CC(c3ccc(Cl)c(Cl)c3)c3ccccc32)CC1 (single isomer, unassigned; (+)-101) | >91 | – | – | – | 6.47 | – | – | –
CNCCCC1(c2ccccc2)SC(C)(C)c2ccccc21 (centres undefined) | – | 9.10 | 6.07 | 2.3 | 5.03 | > 115 | – | –
CN(C)C1CC(c2ccc(Cl)cc2Cl)c2ccccc21 (stereo in doubt; 75) | – | 7.47 | – | 23 | – | – | – | –
CN(C)C1CC(c2ccc(Cl)cc2)c2ccccc21 (stereo in doubt; 63) | – | 8.36 | 9.47 | 43 | 6.72 | – | – | –
CCN(CC)C1CC(c2ccc(Cl)c(Cl)c2)c2ccccc21.Cl (stereo in doubt; 85) | 52 | 9.25 | 8.55 | – | 8.68 | – | – | –
CN(C)C1CC(c2ccccc2)c2ccccc21.Cl (stereo in doubt; 31) | 17 | 6.89 | 6.82 | – | 6.22 | – | – | –
CNC1CC(c2ccc(Cl)cc2Cl)c2ccccc21.Cl (stereo in doubt; 48) | 19 | 7.82 | 9.04 | – | 6.29 | – | – | –

Structure (SMILES) | ED50 (Mus musculus [1]) [µmol/kg] | pIC50 [2] | pIC50 [3] | ED50 (Mus musculus [1]; Mus musculus, read-out: ED50) [µmol/kg] | pIC50 [4] | ED50 (Mus musculus [5]) [µmol/kg] | ED50 (Mus musculus [6]; Mus musculus, read-out: ED50) [µmol/kg] | ED50 (Mus musculus [6]) [µM/kg]
CNC1CC(c2ccc(Cl)c(Cl)c2)c2ccc(F)cc21.Cl (stereo in doubt; 50) | 33 | 9.15 | 8.64 | – | 9.92 | – | – | –
CNC1CC(c2ccc(F)c(F)c2)c2ccccc21.Cl (stereo in doubt; 41) | 58 | 8.80 | 7.31 | – | 7.68 | – | – | –
CNC1CC(c2cccc(Cl)c2)c2ccccc21.Cl (stereo in doubt; 66) | 119 | 7.72 | 8.17 | – | 6.66 | – | – | –
CNC1CC(c2ccc(Cl)c(Cl)c2)c2ccc(F)cc21.Cl (stereo in doubt; 76) | 15 | 7.85 | 9.12 | – | 8.30 | – | – | –
CCNC1CC(c2ccc(Cl)c(Cl)c2)c2ccccc21.Cl (stereo in doubt; 83) | – | 9.49 | 8.64 | – | 8.82 | – | – | –
CN(C)C1CC(c2ccc(Cl)c(Cl)c2)c2ccc(O)cc21 (centres undefined) | – | 7.80 | 9.43 | – | 8.10 | – | 22 | –
CN(C)C1CC(c2ccccc2)c2ccccc21.Cl (stereo in doubt; 59) | >143 | 7.39 | – | – | – | – | – | –
CN(C)C1CC(c2ccc(F)cc2)c2ccc(F)cc21.Cl (centres undefined) | 28 | 6.46 | 7.74 | – | 6.21 | – | – | –
CN(C)C1CC(c2ccc(F)cc2)c2ccc(F)cc21 (centres undefined) | >147 | 7.05 | – | – | – | – | – | –
CN(C)CCCC1(c2ccc(F)cc2)OCc2cc(C#N)ccc21 (centres undefined) [CITALOPRAM] | – | – | – | – | – | – | 51 | –
CNC1CC(c2cccc(Cl)c2)c2ccccc21.Cl (stereo in doubt; 39) | 45 | 9.92 | 7.39 | – | 7.85 | – | – | –
CN(C)C1CC(c2ccc(Br)cc2)c2ccccc21 (stereo in doubt; 65) | 2.3 | 8.37 | 9.85 | – | 7.08 | – | – | –
CN1CCN(C2CC(c3ccc(Cl)c(Cl)c3)c3ccccc32)CC1 (stereo in doubt; 102) | – | – | – | – | 8.36 | – | – | 100
CCCN(CCC)C1CC(c2ccc(Cl)c(Cl)c2)c2ccccc21.Cl (stereo in doubt; 89) | 25 | 7.14 | 6.14 | – | 6.82 | – | – | –
CNC1CC(c2ccc(Cl)c(Cl)c2)c2ccc(O)cc21 (stereo in doubt; 54) | – | 9.09 | 8.60 | – | 9.28 | – | – | 21
CNC1CC(c2ccc(F)c(F)c2)c2ccccc21.Cl (stereo in doubt; 68) | 23 | 7.48 | 8.34 | – | 6.82 | – | – | –
CCCN(CCC)C1CC(c2ccc(Cl)c(Cl)c2)c2ccccc21.Cl (stereo in doubt; 90) | >100 | – | – | – | 6.74 | – | – | –
CN(C)C1CC(c2ccc(F)cc2)c2ccc(C(F)(F)F)cc21.Cl (stereo in doubt; 82) | >111 | 6.46 | – | – | – | – | – | –
CNC1CC(c2ccc(Cl)cc2Cl)c2ccccc21.Cl (stereo in doubt; 74) | 98 | 8.21 | 7.68 | – | 7.00 | – | – | –

Structure (SMILES) | ED50 (Mus musculus [1]) [µmol/kg] | pIC50 [2] | pIC50 [3] | ED50 (Mus musculus [1]; Mus musculus, read-out: ED50) [µmol/kg] | pIC50 [4] | ED50 (Mus musculus [5]) [µmol/kg] | ED50 (Mus musculus [6]; Mus musculus, read-out: ED50) [µmol/kg] | ED50 (Mus musculus [6]) [µM/kg]
CNC1CC(c2ccc(F)cc2)c2ccccc21.Cl (stereo in doubt; 60) | 79 | 6.92 | 7.68 | – | – | – | – | –
Clc1ccc(C2CC(N3CCCC3)c3ccccc32)cc1Cl (stereo in doubt; 98) | – | 7.57 | 8.51 | – | 7.49 | – | – | –
CNC1CC(c2ccccc2)c2ccccc21 (centres undefined) | – | 6.49 | 6.68 | > 154 | 5.85 | 211 | – | –
CN1CCN(C2CC(c3ccc(Cl)c(Cl)c3)c3ccccc32)CC1 (single isomer, unassigned; (-)) | – | – | – | – | 8.00 | – | – | 26
CNC1CC(c2ccc(Cl)cc2)c2ccccc21 (centres undefined) | >155 | 9.29 | 8.40 | – | 8.25 | – | – | –
CCCNC1CC(c2ccc(Cl)c(Cl)c2)c2ccccc21.Cl (stereo in doubt; 87) | 68 | 9.18 | 6.82 | – | 8.18 | – | – | –
CNC1CC(c2ccc(C(F)(F)F)cc2)c2ccccc21 (centres undefined) | – | 7.17 | 8.33 | 58 | 6.80 | 45 | – | –
CN(C)C1CC(c2ccc(F)cc2)c2ccccc21.Cl (stereo in doubt; 61) | 24 | 7.62 | 8.21 | – | – | – | – | –
CNC1CC(c2ccc(Br)cc2)c2ccccc21 (stereo in doubt; 36) | – | 9.52 | 9.55 | 47 | 8.60 | – | – | –
CN(C)C1CC(c2ccc(F)cc2)c2ccc(C(F)(F)F)cc21 (stereo in doubt; 57) | – | 7.07 | 7.37 | 116 | 6.62 | – | – | –
CN(C)C1CC(c2ccc(Cl)cc2Cl)c2ccccc21.Cl (stereo in doubt; 49) | 23 | 7.05 | 9.24 | – | 5.70 | – | – | –
Clc1ccc(C2CC(N3CCCC3)c3ccccc32)cc1Cl (stereo in doubt; 97) | – | – | – | > 108 | 6.49 | – | – | –
CN(C)C1CC(c2ccc(F)c(F)c2)c2ccccc21 (centres undefined) [listing 2 of 2 here] | 13 | 7.54 | 8.89 | – | 6.74 | – | – | –
CNC1CC(c2ccc(Cl)cc2)c2ccccc21.Cl (centres undefined) | 376 | 7.62 | 9.19 | – | 6.92 | – | – | –
CN(C)C1CC(c2cccc(Cl)c2)c2ccccc21.Cl (stereo in doubt; 67) | 85 | 9.11 | 8.59 | – | 7.27 | – | – | –
CN1CCN(C2CC(c3ccc(Cl)c(Cl)c3)c3ccccc32)CC1 (stereo in doubt; (-)-102) | – | – | – | – | 8.64 | – | – | 69
CN(C)C1CC(c2ccc(F)cc2)c2ccccc21.Cl (stereo in doubt; 33) | 7.8 | 7.00 | 7.48 | – | 6.49 | – | – | –
CN(C)C1CC(c2ccc(Cl)cc2)c2ccccc21 (stereo in doubt; 35) | 56 | 7.64 | 9.19 | – | 6.85 | – | – | –
